Experimental findings from ChEMBL document CHEMBL4334451, “Natural Alkaloid Berberine Activity against Pseudomonas aeruginosa MexXY-Mediated Aminoglycoside Resistance: In Silico and in Vitro Studies” (J Nat Prod, 2019) are described below.

Active and inactive are the calls of the source. The calls are words filed in the database; no cut-off is given here.

Assay type in all cases: protein-complex assay
For assay [1], the target named is T1, MexXY/OprM (Pseudomonas aeruginosa (strain ATCC 15692 / DSM 22644 / CIP 104116 / JCM14847 / LMG 12228 / 1C / PRS 101 / PAO1)) (UniProt Q51487+Q9ZNG9+Q9ZNG8). The assay is described as follows: Inhibition of MexXY/OPRM in Pseudomonas aeruginosa C76 assessed as reduction in bacterial resistance to tobramycin by measuring tobramycin MIC at 80 ug/ml incubated for 24 to 48 hrs by broth microdilution method (reference value: 32 ug/ml). In general terms: In broth dilution the organism is exposed to a series of concentrations in liquid medium.

The target of assay [2] is T1, MexXY/OprM (Pseudomonas aeruginosa (strain ATCC 15692 / DSM 22644 / CIP 104116 / JCM14847 / LMG 12228 / 1C / PRS 101 / PAO1)). The assay is described as follows: Inhibition of MexXY/OPRM in Pseudomonas aeruginosa C70 assessed as reduction in bacterial resistance to tobramycin by measuring fold reduction in tobramycin MIC at 80 ug/ml incubated for 24 to 48 hrs by broth microdilution method.

Assay [3] shares this target. The assay is described as follows: Inhibition of MexXY/OPRM in Pseudomonas aeruginosa C93 assessed as reduction in bacterial resistance to tobramycin by measuring fold reduction in tobramycin MIC at 80 ug/ml incubated for 24 to 48 hrs by broth microdilution method. The essentials: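 Tobramycin MIC by CLSI broth microdilution at 37°C, read at 24 and 48 h, with and without a fixed berberine concentration selected from checkerboard assays. Berberine stock was in 50% DMSO/50% methanol, final DMSO about 1%. A 2-fold decrease in tobramycin MIC was scored as synergy.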

The target is the same in assay [4]. As to the kind of experiment: Inhibition of MexXY/OPRM in Pseudomonas aeruginosa C25 assessed as bacterial growth up to 320 ug/ml incubated for 24 to 48 hrs by broth microdilution method. The essentials:
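Broth microdilution following CLSI guidelines, with P. aeruginosa ATCC 27853 as reference strain. Berberine was tested at 2-fold concentrations from 10 to 320 µg/ml, dissolved in 50% DMSO/50% methanol, with the top concentration set to keep final DMSO close to 1%. Plates were incubated at 37°C and read for visible growth at 24 and 48 h.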

Assay [5] shares this target. The assay is described as follows: Inhibition of MexXY/OPRM in Pseudomonas aeruginosa C93 assessed as bacterial growth up to 320 ug/ml incubated for 24 to 48 hrs by broth microdilution method. In short, it runs like this: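 Broth microdilution per CLSI, with P. aeruginosa ATCC 27853 as reference strain, in 2-fold dilution series. Plates were incubated at 37°C and read for visible growth at 24 and 48 h. Berberine stock was in 50% DMSO/50% methanol, with final DMSO kept near 1%. Berberine was tested at 10–320 µg/ml, alone or at a fixed level with serial tobramycin.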

For assay [6] the target is unchanged. The assay is described as follows: Inhibition of MexXY/OPRM in Pseudomonas aeruginosa C95 assessed as reduction in bacterial resistance to tobramycin by measuring increase in tobramycin-mediated bactericidal activity at 80 ug/ml in presence of 1XMIC to 2XMIC tobramycin measured after 2 hrs by Time-kill curve analysis.
Assay [7] shares this target. The assay is described as follows: Inhibition of MexXY/OPRM in Pseudomonas aeruginosa C70 assessed as reduction in bacterial resistance to tobramycin by measuring tobramycin MIC at 80 ug/ml incubated for 24 to 48 hrs by broth microdilution method (reference value: 32 ug/ml).

As for `COc1ccc2cc3[n+](cc2c1OC)CCc1cc2c(cc1-3)OCO2` [BERBERINE], the MIC was found to be 16 µg/mL in assay [1] and 8 µg/mL in assay [7]. For the same molecule, the fold change (FC) in assay [2] and in assay [3] was greater than 2 throughout. The inhibition result in assay [4] and in assay [5] was “inactive” each time. In addition, the inhibition result in assay [6] is “Active”.
